Rows were chosen to be rich in hits. Some 3% of all compounds tested hit in one or more screens of this group.
Apaf-1 inh: blocks human Apaf-1 apoptosome activity | reconstituted apoptosome caspase-3 activity, DEVD-Rh110 fluorescence | 0.71% of 330,000 active | inhibition, % at 20 µM | O14727 | AID 489030; active = inhibition of at least 40% at 20 µM;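 note: plate controls were DMSO wells for no effect and DEVD-CHO caspase inhibitor wells for full effect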
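Medium: Hepes buffer, pH 7.5 / System: biochemical Apaf-1 apoptosome reconstitution / Measured by: Rh110 fluorescence, excitation 480 nm, emission 540 nm / Times: compound with Apaf-1, dATP, procaspase-3 30 min, then 50 min reaction, room temperature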
SENP8 block-1: inhibitors of human SENP8 protease | 0.64% of 360,000 active | AID 602440 | Q96LD8 | recombinant SENP8, Nedd8 substrate fluorescence | inhibition, % at 20 µM; in the data active = inhibition mostly above about 40%, no sharp cut-off; inactive = mostly below about 27%
Target sequence (Q96LD8 whole entry, looked up): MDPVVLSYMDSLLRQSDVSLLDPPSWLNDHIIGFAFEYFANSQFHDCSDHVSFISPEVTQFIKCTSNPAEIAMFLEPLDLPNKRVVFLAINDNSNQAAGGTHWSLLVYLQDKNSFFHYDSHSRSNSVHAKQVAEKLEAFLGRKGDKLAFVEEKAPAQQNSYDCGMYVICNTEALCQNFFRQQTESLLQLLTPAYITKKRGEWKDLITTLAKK
SENP8 block-2: blocks the human protease SENP8; Q96LD8; purified SENP8, Z-RLRGG-aminoluciferin cleavage, luminescence; inhibition, % at 10 µM; 1.2% of 330,000 active; in the data active = inhibition above about 50%
SENP6 block: inhibitors of human SENP6 protease. Recombinant SENP6 catalytic domain, aminoluciferin luminescence. inhibition, % at 10 µM. 1.8% of 330,000 active. AID 2599;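 active = inhibition above about 50% at the single tested dose, limit read from the data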;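 note: plate controls were DMSO wells with enzyme for no effect and DMSO wells lacking enzyme for full effect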
SENP7 block: blocks the human protease SENP7. 1.5% of 330,000 active. AID 434973. recombinant SENP7, Z-RLRGG-aminoluciferin luminescence, 40 min. Q9BQF6. inhibition, % at 5 µM;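 active = inhibition above about 50% at the single test dose, limit read from the data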;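 note: plate controls were DMSO with enzyme for no effect and no enzyme buffer wells for full effect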
UBC13 inh: blocks human UBC13 polyubiquitin chain formation; P61088; TR-FRET; inhibition, % at 20 µM; 0.47% of 330,000 active; in the data active = inhibition above about 45%, passing the limit was not always enough; inconclusive = no clear call, values can overlap the other calls
Target sequence (P61088 whole entry, looked up): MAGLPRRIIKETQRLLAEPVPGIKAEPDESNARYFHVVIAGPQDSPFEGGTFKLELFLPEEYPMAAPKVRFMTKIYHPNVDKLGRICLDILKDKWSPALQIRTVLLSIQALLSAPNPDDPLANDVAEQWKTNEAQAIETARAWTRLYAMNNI
* marks the source's active call; other numbers are inactive results; u = inconclusive; x = no result given.

SMILES	Apaf-1 inh	SENP8 block-1	SENP8 block-2	SENP6 block	SENP7 block	UBC13 inh
CCn1cnc2cc(NCc3ccc(OC)cc3)ccc21	-10	-300	-7	-9	-4	-7
Cc1occc1C(=O)N=Nc1c(O)n(C)c2ccccc12	2	25	47	73*	75*	-4
Cc1ccc(C(=O)N2CCN(Cc3ccccc3)CC2)o1	-9	5	-2	-11	-6	-5
O=C(O)c1ccc(NC2=C/C(=N/S(=O)(=O)c3cccs3)c3ccccc3C2=O)cc1	x	98*	x	x	x	x
CCOC(=O)[C@]12CCC=C1N(Cc1ccc(Cl)cc1Cl)C(=O)[C@H](CC(=O)N1CCSCC1)C2	x	16	x	x	x	x
Cc1ccc(C(=O)N/C(=C\c2ccc(-c3ccc(Br)cc3)o2)C(=O)NCCCN(C)C)cc1	18	-388	2	-11	8	72*
CC(C)OC(=O)c1ccc(COC(=O)c2cnccn2)cc1	2	4	42	59*	69*	6
O=C(N/N=C\c1ccc(-c2ccccc2[N+](=O)[O-])o1)C1COc2cc3ccccc3cc2O1 (stereo not given)	81*	-3	14	31	32	-35
C[n+]1ccc2[nH]c3ccccc3c2c1	x	-41	x	x	x	x
COc1cc(OC)cc(-c2c(Sc3ccccc3)c3cc(-c4ccc(SC)cc4)ccc3n2C)c1	x	-407	x	x	x	x
Cc1cc[n+](CC(=O)c2ccc3c(c2)OCCO3)cc1	-16	6	-13	-11	-10	3
O=C(CNc1ccc(C(F)(F)F)cc1)Nc1cccc(S(=O)(=O)N2CCCCC2)c1	x	17	x	x	x	x
N/C(=N\OC(=O)COc1ccc(Cl)cc1Cl)c1ccccn1	-7	8	87*	73*	90*	8
COc1ccccc1N1CCN(/N=C/C(Cl)=C/c2ccccc2)CC1	7	14	57*	72*	45	1
O=C(NNC(=S)Nc1cccc2ccccc12)c1cccc(Br)c1	4	-84	18	4	16	-18
Cc1c(N2C(=O)c3ccccc3C2(O)c2ccccc2)c(=O)n(-c2ccccc2)n1C (stereo not given)	-2	5	-2	95*	-1	-11
C#CCOCCOCCOCCNc1nc(N2CCN(C(=O)CCCCCCCCCCNC(=O)[C@H](CCCN=C(N)N)n3cc(C[C@@H](C)CC)nn3)CC2)nc(N2CCN(C(=O)CCCCCCCCCCNC(=O)[C@@H]([C@H](C)CC)n3cc(CCCCCN)nn3)CC2)n1	80*	x	-19	-88	10	122*
OC[C@@H]1CN(Cc2ccc3c(c2)OCO3)C[C@H](n2cnc3c(NCc4ccncc4)ncnc32)O1	x	14	x	x	x	x
N#Cc1ccsc1NC(=O)c1cccc([N+](=O)[O-])c1	-10	5	1	-11	8	-1
CCCN1CCN(C(=O)c2ccc(CS(=O)c3ccc(Br)cc3)o2)CC1 (stereo not given)	x	15	x	x	x	x
CCOc1cc(C(c2c(C)[nH][nH]c2=O)c2c(C)[nH][nH]c2=O)ccc1OCc1ccc([N+](=O)[O-])cc1	27	37*	-1	7	9	-4
O=C(Cn1cc(SCc2cccc(Cl)c2)c2ccccc21)N1CCOCC1	5	12	47	-15	55*	11
CC(=O)O[C@@H]1[C@@H](O)[C@@H](O)[C@H](Oc2c(-c3ccc(O)cc3)oc3c(CC=C(C)C)c(O)cc(O)c3c2=O)O[C@H]1C	26	x	-11	-19	-10	46*
O=C(N/N=C/c1ccc(Br)cc1)c1ccc(F)cc1	2	15	6	43	35	3
CCOC(=O)[C@]12CCC=C1N(Cc1cccc3ccccc13)C(=O)[C@H](CC(=O)N1CCCC1)C2	x	12	x	x	x	x
SMILES	Apaf-1 inh	SENP8 block-1	SENP8 block-2	SENP6 block	SENP7 block	UBC13 inh
O=c1nc(Nc2cccc(Cl)c2)oc2cc(Cl)oc(=O)c12	2	-17	95*	95*	-6	-4
Nc1[nH]n(-c2ccccc2)c(=O)c1N=Nc1ccc2c(c1)OCO2	18	52*	52*	64*	69*	-158
O=C(c1ccc(F)cc1)n1ccc(-c2cnc(-c3ccccc3)s2)n1	-17	-457	32	55*	85*	15
O=C1C(Cl)=C(NCc2ccco2)C(=O)c2ccccc21	x	46*	x	x	x	x
Cc1ccc(S(=O)(=O)N2CCN(c3ccc([N+](=O)[O-])c4cccnc34)CC2)cc1	47*	33	-1	12	2	-38
CC(C(=O)O/N=C(\N)c1ccccn1)c1ccc([N+](=O)[O-])cc1 (stereo not given)	0	8	4	10	4	-2
COc1ccccc1-c1nc2ccccc2nc1-c1ccccc1OC	-2	-248	4	0	-6	8
O=C(/C=C/c1cccs1)N1CCc2ccccc21	20	33	93*	-3	98*	-14
Cc1cc(N=Nc2ccc(Cl)cc2)cc(CN2CCCC2)c1O	14	43*	-7	-6	-11	-71
COc1ccc(C(=O)Nn2c(SCC(=O)c3ccccc3)nc3ccccc3c2=O)cc1	14	17	6	10	6	83*
CCCNC(=O)C[C@@H]1CC[C@H]2NC[C@H](O)COC[C@@H]2O1	x	20	x	x	x	x
Nc1ccc(Nc2nc(-c3cccs3)cs2)cc1	-8	11	37	-11	2	1
Nc1[nH]n2c(=O)cc(-c3ccccc3)nc2c1N=Nc1ccc(S(N)(=O)=O)cc1	20	60*	5	17	8	-190
Cc1nc2ccc(C(=O)N3c4ccccc4N=C(c4ccc5c(c4)OCO5)C3C(=O)NCc3ccccc3)cc2[nH]1 (stereo not given)	x	-165	x	x	x	x
Cc1nc(N2CCOCC2)c2cc(-c3ccccc3)sc2n1	11	-213	3	-9	6	-2
CCn1c2ccccc2nc2cc3c(cc21)c(Cl)c(=O)c1ccccc13	x	81*	x	x	x	x
CCN(CC(=O)Nc1ccccc1C(F)(F)F)CC(=O)c1[nH]c(C)c(C(C)=O)c1C	x	12	x	x	x	x
CC1CCCCC1NC(=O)COC(=O)COc1ccccc1Cl (stereo not given)	2	5	1	-8	4	3
Cc1cc(N=Nc2ccc(C)c(N=Nc3cc(C)c(N)cc3N)c2)c(N)cc1N	9	31	53*	52*	6	-69
CN1CCN(CCCNC(=O)c2cc3c(-c4ccc(Cl)cc4)nn(C)c3s2)CC1	43*	-124	4	4	-8	46*
O=C1Cc2ccccc2C(=O)N1OCc1ccc(Cl)cc1Cl	68*	35	0	47	26	-10
